Data: ChEMBL document CHEMBL4433205, “Dual Pharmacophores Explored via Structure-Activity Relationship (SAR) Matrix: Insights into Potent, Bifunctional Opioid Ligand Design” (J Med Chem, 2019)
Activity calls are given as the source filed them.

Experiments:
[1] = biological target: T1, Mu-type opioid receptor (Rattus norvegicus, UniProt P33535); assay: Agonist activity at rat mu opioid receptor expressed in rat C6 cell membranes assessed as stimulation of [35S]GTPgammaS binding measured after 1 hr; format: functional
Summary of the method: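 Membranes (10–20 μg protein/tube) from stably transfected cells incubated 1 h at 25°C in 50 mM Tris-HCl, 100 mM NaCl, 5 mM MgCl2, pH 7.4, with 0.1 nM [35S]-GTPγS, 30 μM GDP and varying test concentrations; filtration, scintillation counting.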

[2] = biological target: T2, Kappa-type opioid receptor (Homo sapiens, UniProt P41145); assay: Agonist activity at human kappa opioid receptor expressed in CHO cell membranes assessed as stimulation of [35S]GTPgammaS binding measured after 1 hr; format: functional
[3] = biological target: T3, Delta-type opioid receptor (Rattus norvegicus, UniProt P33533); assay: Displacement of [3H]diprenorphine from rat delta opioid receptor expressed in rat C6 cell membranes measured after 1 hr by liquid scintillation counting method
[4] = Lipophilicity, log P of the compound; format: physicochemical; conditions: octanol/water
[5] = biological target: T3, Delta-type opioid receptor; assay: Agonist activity at rat delta opioid receptor expressed in rat C6 cell membranes assessed as stimulation of [35S]GTPgammaS binding measured after 1 hr; format: functional
[6] = biological target: T2, Kappa-type opioid receptor; assay: Agonist activity at human kappa opioid receptor expressed in CHO cell membranes assessed as stimulation of [35S]GTPgammaS binding to G protein incubated for 1 hr relative to U69,593; format: functional
[7] = biological target: Delta-type opioid receptor (Rattus norvegicus) (UniProt P33533); assay: Agonist activity at rat delta opioid receptor expressed in rat C6 cell membranes assessed as stimulation of [35S]GTPgammaS binding incubated for 1 hr relative to DPDPE; format: functional
[8] = biological target: T2, Kappa-type opioid receptor; assay: Displacement of [3H]diprenorphine from human kappa opioid receptor expressed in CHO cell membranes measured after 1 hr by liquid scintillation counting method
Summary of the method: (§1)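 Competition with 0.2 nM [3H]-diprenorphine on membranes (20 μg protein/tube) from stably transfected cells in 50 mM Tris-HCl pH 7.4, 1 h at room temperature with shaking; GF/C filtration, three washes, scintillation counting. Nonspecific binding defined with 10 μM naloxone.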

[9] = biological target: Mu-type opioid receptor (Rattus norvegicus) (UniProt P33535); assay: Agonist activity at rat mu opioid receptor expressed in rat C6 glioma cell membranes assessed as stimulation of [35S]GTPgammaS binding measured after 1 hr relative to DAMGO; format: functional
[10] = system: Mus musculus; assay: Antinociceptive activity in C57BL/6 mouse assessed as increase in latency to tail withdrawal up to 10 mg/kg, ip administered at 30 mins interval measured during compound dosing by warm water tail withdrawal assay relative to control; format: functional
Summary of the method: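 Male C57BL/6 mice, 20–30 g, 8–16 weeks. Saline ip, baseline latency 30 min later; then cumulative ip doses 1, 3.2, 10 mg/kg in 5% DMSO/saline at 30 min intervals, latency read 30 min after each. Tail tip (2–3 cm) in 50°C water, 20 s cutoff; expressed as % MPE (MPE = 20 s).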

[11] = organism: Rattus norvegicus; assay: Selectivity ratio of Ki for rat delta opioid receptor expressed in rat C6 cell membranes to Ki for rat mu opioid receptor expressed in rat C6 cell membranes; format: cell-based
Summary of the method: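 Competition binding against 0.2 nM [3H]-diprenorphine, using C6 membranes expressing rat MOR or rat DOR (20 μg protein/tube). Run in 50 mM Tris-HCl pH 7.4, 1 h at room temperature with shaking, then filtration and scintillation counting. Nonspecific binding with 10 μM naloxone.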

[12] = biological target: T1, Mu-type opioid receptor; assay: Displacement of [3H]diprenorphine from rat mu opioid receptor expressed in rat C6 cell membranes measured after 1 hr by liquid scintillation counting method; summary of the method: as §1

T2 sequence (P41145 whole entry): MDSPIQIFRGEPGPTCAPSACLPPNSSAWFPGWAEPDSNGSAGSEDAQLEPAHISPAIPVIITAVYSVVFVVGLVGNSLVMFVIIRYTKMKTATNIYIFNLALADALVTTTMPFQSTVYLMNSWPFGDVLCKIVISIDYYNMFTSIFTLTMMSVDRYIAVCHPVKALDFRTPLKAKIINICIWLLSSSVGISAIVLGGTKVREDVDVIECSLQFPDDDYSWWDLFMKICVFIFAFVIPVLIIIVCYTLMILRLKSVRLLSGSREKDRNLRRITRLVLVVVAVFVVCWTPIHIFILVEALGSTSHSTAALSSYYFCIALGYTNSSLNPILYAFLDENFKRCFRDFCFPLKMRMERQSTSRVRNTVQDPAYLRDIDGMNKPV
T1 sequence (P33535 whole entry): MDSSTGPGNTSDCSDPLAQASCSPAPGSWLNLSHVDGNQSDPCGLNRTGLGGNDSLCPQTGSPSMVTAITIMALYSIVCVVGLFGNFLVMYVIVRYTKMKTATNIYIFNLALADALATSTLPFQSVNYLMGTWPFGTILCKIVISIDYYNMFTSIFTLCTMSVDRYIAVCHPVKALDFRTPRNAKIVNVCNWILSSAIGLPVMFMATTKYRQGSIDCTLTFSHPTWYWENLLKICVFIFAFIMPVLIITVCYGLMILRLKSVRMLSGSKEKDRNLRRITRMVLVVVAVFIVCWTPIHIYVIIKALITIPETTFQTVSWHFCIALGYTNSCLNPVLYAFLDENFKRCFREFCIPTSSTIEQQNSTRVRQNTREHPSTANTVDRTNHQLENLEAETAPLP
Chain of Mu-type opioid receptor (Rattus norvegicus) (P33535 whole entry): as above
T3 sequence (P33533 whole entry): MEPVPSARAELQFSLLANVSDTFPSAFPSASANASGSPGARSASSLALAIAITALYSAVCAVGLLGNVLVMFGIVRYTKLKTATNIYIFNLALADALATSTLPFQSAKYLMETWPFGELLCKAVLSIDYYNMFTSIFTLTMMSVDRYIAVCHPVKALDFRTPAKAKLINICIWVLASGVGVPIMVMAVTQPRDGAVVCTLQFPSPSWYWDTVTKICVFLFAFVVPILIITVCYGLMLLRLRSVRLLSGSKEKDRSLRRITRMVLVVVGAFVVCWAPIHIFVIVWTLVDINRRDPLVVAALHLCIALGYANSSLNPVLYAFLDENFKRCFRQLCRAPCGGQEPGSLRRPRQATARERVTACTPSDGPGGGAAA
Chain of Delta-type opioid receptor (Rattus norvegicus) (P33533 whole entry): as above

| SMILES | EC50 [1] [nM] | EC50 ([2]; cho) | Ki [3] [nM] | logP [4] | EC50 ([5]; read-out: EC50) [nM] | Efficacy [6] | Efficacy [7] | Ki [8] [nM] | Efficacy [9] [%] | MPE [10] | Ratio Ki [11] | Ki [12] [nM] | EC50 ([5]; c6) | EC50 ([2]; read-out: EC50) [nM] |
| --- | --- | --- | --- | --- | --- | --- | --- | --- | --- | --- | --- | --- | --- | --- |
| Cc1cc(O)cc(C)c1C[C@H](N)C(=O)N[C@@H]1CCN(C(=O)C2CC2)c2ccc(Cc3cnc4ccccc4c3)cc21.O=C(O)C(F)(F)F | 0.34 | Not Active | 0.08 | 3.8 | 0.71 | inactive | 84% | 84 | 47 | inactive | 2 | 0.05 | – | – |
| Cc1cc(O)cc(C)c1C[C@H](N)C(=O)N[C@@H]1CCN(C(=O)C2CC2)c2ccc(CN3CCc4ccccc4C3)cc21.O=C(O)C(F)(F)F | 0.52 | Not Active | 0.88 | 3.8 | – | inactive | inactive | 40 | 95 | 60% | 7 | 0.12 | Not Active | – |
| Cc1cc(O)cc(C)c1C[C@H](N)C(=O)N[C@@H]1CCN(C(=O)C2CC2)c2ccc(Cc3ccc4ccccc4c3)cc21 | 0.42 | – | 0.37 | 5.1 | 1.9 | 38% | 32% | 117 | 85 | inactive | 7 | 0.05 | – | > 500 |
| Cc1cc(O)cc(C)c1C[C@H](N)C(=O)N[C@@H]1CCN(S(C)(=O)=O)c2ccc(Cc3cnc4ccccc4c3)cc21.O=C(O)C(F)(F)F | 0.26 | Not Active | 0.64 | 3.1 | – | inactive | inactive | 7 | 96 | 50% | 3 | 0.23 | Not Active | – |
| CC(=O)N1CC[C@@H](NC(=O)[C@@H](N)Cc2c(C)cc(O)cc2C)c2cc(Cc3ccc4c(c3)OCCO4)ccc21.O=C(O)C(F)(F)F | 13 | Not Active | 0.83 | 3.1 | – | inactive | inactive | 142 | 45 | 75% | 2 | 0.38 | Not Active | – |
| Cc1cc(O)cc(C)c1C[C@H](N)C(=O)N[C@@H]1CCNc2ccc(Cc3cc4ccccc4o3)cc21.O=C(O)C(F)(F)F | 1.1 | Not Active | 5 | 4.3 | – | inactive | inactive | 40 | 98 | 50% | 44 | – | Not Active | – |
| CC(=O)N1CC[C@@H](NC(=O)[C@@H](N)Cc2c(C)cc(O)cc2C)c2cc(Cc3ccccc3)ccc21 | – | – | – | 3.4 | – | – | – | – | – | – | – | – | – | – |
| Cc1cc(O)cc(C)c1C[C@H](N)C(=O)N[C@@H]1CCN(C(=O)c2ccccc2)c2ccc(Cc3cc4ccccc4o3)cc21.O=C(O)C(F)(F)F | 12 | Not Active | 0.64 | 5.2 | – | inactive | inactive | 100 | 58 to 64 | inactive | 2 | 0.35 | Not Active | – |
| Cc1cc(O)cc(C)c1C[C@H](N)C(=O)N[C@@H]1CCN(C(=O)C2CC2)c2ccc(Cc3ccccc3)cc21 | – | – | – | 3.9 | – | – | – | – | – | – | – | – | – | – |
| CC(=O)N1CC[C@@H](NC(=O)[C@@H](N)Cc2c(C)cc(O)cc2C)c2cc(Cc3cc4ccccc4o3)ccc21 | 1.9 | – | 0.73 | 3.9 | 1.6 | 33% | 30% | 58 | 86 | inactive | 6 | 0.12 | – | > 500 |
| Cc1cc(O)cc(C)c1C[C@H](N)C(=O)N[C@@H]1CCN(S(C)(=O)=O)c2ccc(Cc3ccc4c(c3)OCCO4)cc21.O=C(O)C(F)(F)F | 9 | – | 1.5 | 3 | – | 39% | inactive | 46 | 47 | 70% | 21 | 0.07 | Not Active | > 500 |
| Cc1cc(O)cc(C)c1C[C@H](N)C(=O)N[C@@H]1CCNc2ccc(Cc3ccc4ccccc4c3)cc21 | – | – | – | 4.9 | – | – | – | – | – | – | – | – | – | – |
| Cc1cc(O)cc(C)c1C[C@H](N)C(=O)N[C@@H]1CCN(C(=O)C2CC2)c2ccc(Cc3cc4ccccc4o3)cc21.O=C(O)C(F)(F)F | 0.9 | Not Active | 0.26 | 4.5 | 3.7 | inactive | 52% | 98 | 89 | inactive | – | 0.05 | – | – |
| Cc1cc(O)cc(C)c1C[C@H](N)C(=O)N[C@@H]1CCNc2ccc(Cc3cnc4ccccc4c3)cc21.O=C(O)C(F)(F)F | 2.2 | Not Active | 1.5 | 3.7 | – | inactive | inactive | 16 | 84 | inactive | 15 | 0.1 | Not Active | – |
| Cc1cc(O)cc(C)c1C[C@H](N)C(=O)N[C@@H]1CCN(S(C)(=O)=O)c2ccc(Cc3cc4ccccc4o3)cc21.O=C(O)C(F)(F)F | 0.34 | – | 1 | 3.8 | – | 61% | inactive | 8 | 102 | inactive | 20 | 0.05 | Not Active | > 500 |
| Cc1cc(O)cc(C)c1C[C@H](N)C(=O)N[C@@H]1CCN(C(=O)c2ccccc2)c2ccc(CN3CCc4ccccc4C3)cc21.O=C(O)C(F)(F)F | 4.2 | Not Active | 4 | 4.5 | – | inactive | inactive | 160 | 93 | inactive | 11 | 0.37 | Not Active | – |
| Cc1cc(O)cc(C)c1C[C@H](N)C(=O)N[C@@H]1CCN(C(=O)c2ccccc2)c2ccc(Cc3cnc4ccccc4c3)cc21.O=C(O)C(F)(F)F | 1 | Not Active | 0.74 | – | – | inactive | – | 100 | 43 | 100% | – | 0.04 | Not Active | – |
| Cc1cc(O)cc(C)c1C[C@H](N)C(=O)N[C@@H]1CCNc2ccc(Cc3ccc4c(c3)OCCO4)cc21.O=C(O)C(F)(F)F | 7.3 | Not Active | – | 3.5 | – | inactive | inactive | – | 88 | inactive | 16 | – | Not Active | – |
| Cc1cc(O)cc(C)c1C[C@H](N)C(=O)N[C@@H]1CCN(C(=O)c2ccccc2)c2ccc(Cc3ccccc3)cc21 | – | – | – | 4.6 | – | – | – | – | – | – | – | – | – | – |
| Cc1cc(O)cc(C)c1C[C@H](N)C(=O)N[C@@H]1CCNc2ccc(CN3CCc4ccccc4C3)cc21.O=C(O)C(F)(F)F | 0.4 | – | 3.1 | 3.7 | – | 25% | inactive | 2.2 | 105 | inactive | – | 0.03 | Not Active | 90 |
| CC(=O)N1CC[C@@H](NC(=O)[C@@H](N)Cc2c(C)cc(O)cc2C)c2cc(Cc3ccc4ccccc4c3)ccc21 | – | – | – | 4.5 | – | – | – | – | – | – | – | – | – | – |
